Source: PubChem BioAssay (several laboratories)
Sampled rows, rich in hits. Any-hit rate of the full collection: about 5.8%.
RBBP9 inh: inhibitors of human serine hydrolase RBBP9. 0.2% of 220,000 active. inhibition, % at 7.94 µM. O75884. recombinant RBBP9, FP-Rh probe fluorescence polarization;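 active = inhibition above the campaign mean of all tested compounds plus 3 SD, cut at about 14% in these data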
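System: RBBP9 protein / Quantity: 2.5 µM RBBP9 dispensing solution, before mixing / Also added: Serine-hydrolase probe FP-Rh, 375 nM pre-mixing / Dosing: 7.94 µM single dose, 0.794% DMSO / Timing: enzyme-compound preincubation 30 min, then probe labeling 45 min, 25 °C / Signal: FP readout at 525/598 nm / Controls: DMSO-treated enzyme wells and wells lacking RBBP9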
14-3-3 Bad inh: disrupts binding of bovine 14-3-3 zeta to phospho-Bad peptide; P63103; TR-FRET 14-3-3zeta/Dy647-pBad peptide displacement, 1 h; inhibition, % at 21.7 µM; 0.71% of 220,000 active;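 active = inhibition above about 70%, limit read from the data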
ROMK mod: modulates human ROMK potassium channel activity; P48048; Tet-inducible ROMK, thallium flux fluorescence; actives lie on both sides; B-score at 10 µM; 2% of 130,000 active; AID 1918;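 active = signal ratio slope over the read window, or its plate-corrected B-score, at least 3 SD from the plate mean, either direction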;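 note: B-score of the F/F0 ratio slope over 7 to 12 s after thallium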
NCF1 inh: inhibitors of human p47phox binding | P14598 | p47phox/p22phox peptide binding, fluorescence polarization, 2 h | inhibition, % at 24.7 µM | 0.53% of 220,000 active | AID 1274;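 active = inhibition above about 30%, limit read from the data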
Target sequence (P14598 whole entry, looked up): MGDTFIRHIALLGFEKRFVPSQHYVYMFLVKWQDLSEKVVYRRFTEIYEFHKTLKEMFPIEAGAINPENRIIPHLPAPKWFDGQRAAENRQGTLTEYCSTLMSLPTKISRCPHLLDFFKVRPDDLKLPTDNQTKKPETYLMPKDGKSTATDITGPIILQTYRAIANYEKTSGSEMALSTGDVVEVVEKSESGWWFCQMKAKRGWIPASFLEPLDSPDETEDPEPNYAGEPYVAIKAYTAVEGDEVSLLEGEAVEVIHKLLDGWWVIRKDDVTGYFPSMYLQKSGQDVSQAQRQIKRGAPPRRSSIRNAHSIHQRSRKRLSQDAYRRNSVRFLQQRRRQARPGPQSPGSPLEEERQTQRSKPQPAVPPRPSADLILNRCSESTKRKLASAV
Cl transport mod: modulates chloride dependent transport by human KCC2; Q9H2X9; KCC2 cells, thallium flux FluoZin-2 fluorescence; B-score of Tl+ flux slope (higher = more flux/activation; lower = inhibition) at 10 µM; 2.2% of 190,000 active;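 active = thallium flux slope and its plate-corrected score both differing from the plate sample mean at a set confidence after two filtering rounds, in either direction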;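 note: slope of fluorescence scaled to starting intensity during 10 to 20 s after thallium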
WT yeast gro inh: growth inhibition of WT yeast, mitochondrial fusion screen; mitochondrial fusion phenotypic screen, WT strain; AID 1362; inhibition, % at 10 µM; 2.1% of 190,000 active; in the data active = inhibition above about 58%; tested in S. cerevisiae
ROMK retest: human ROMK channel modulation, retest confirmation | 54% of 3,000 active | ROMK thallium flux, fluorescence ratio; active compounds read low | normalized thallium flux (F/F0 slope) at 10 µM | shares compounds with ROMK mod;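 active = Flux at 10 µM at least 3 SD below or above vehicle control mean in one or both replicates; inconclusive = no clear call, values can overlap the other calls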
Of the large screens only hits and unclear results are named; the others gave an inactive call (follow-up assays come after a bar, where shown).

COc1ccccc1NC(=O)CN1CC(=O)Nc2ccccc21	none
CCN(CC)CC(=O)Nc1ccc([N+](=O)[O-])cc1	none
NC(=O)C1CCN(CC(=O)Nc2ccccc2Sc2ccccc2)CC1	none (no result: ROMK mod) | ROMK retest 0.068
CC(=O)c1ccc(N2CCN(C(=O)c3cccc(Oc4ccccc4)c3)CC2)cc1	none | ROMK retest inactive
CCC(C)Sc1nc2c(c(=O)[nH]c(=O)n2C)n1CC(O)COc1ccccc1C (stereo not drawn)	ROMK mod -3.5 | ROMK retest 0.066
CC(CCc1ccccc1)NC(=O)/C=C/c1ccc(F)cc1 (stereo not drawn)	ROMK mod 2.1 | ROMK retest inactive
N=c1oc2ccc3ccccc3c2cc1C(N)=S	none
Cc1cc2cc(CN(Cc3ccco3)C(=O)NCc3ccccc3)c(=O)[nH]c2cc1C	ROMK mod -5.18 | ROMK retest 0.059
N=c1oc2ccc3ccccc3c2cc1-c1nc(-c2ccccc2)cs1	none (no result: ROMK mod) | ROMK retest 0.048
O=[N+]([O-])c1ccc(S(=O)(=O)CC(CN2CCCCC2)N2CCCCC2)cc1 (stereo not drawn)	ROMK mod -4.8 | ROMK retest 0.053
Cc1ccc(OCCn2cc(/C=C3\C(=O)NN(c4ccccc4)C3=O)c3ccccc32)cc1	none
O=C(O)c1cn[nH]c1-c1cccc([N+](=O)[O-])c1	none
CN1CCN(c2ccccc2NC(=O)c2sc3ccccc3c2Cl)CC1	none
Cc1ccc(N2CCN(C(=O)CN3C(=O)c4ccccc4C3=O)CC2)cc1	ROMK mod 1.9 | ROMK retest inactive
COc1cc(C(C(=O)NC2CCCCC2)N(CCN2CCOCC2)C(=O)C2COc3ccccc3O2)cc(OC)c1OC (stereo not drawn)	none
O=C(Nc1cccc(-c2csc(Nc3cccc(C(F)(F)F)c3)n2)c1)c1cc([N+](=O)[O-])cc(C(F)(F)F)c1	none (no result: RBBP9 inh, ROMK mod, WT yeast gro inh)
CC1(C)CC(=O)C([N+](=O)[O-])=C(NCCCC(=O)O)C1	none
COc1ccc(-n2nnc3c(=O)n(CC(=O)N4CCCC4)cnc32)cc1	none (no result: Cl transport mod)
O=C(O)c1cccc(NC(=S)NC(=O)c2ccc(-c3ccc(Cl)cc3)o2)c1	ROMK mod 2.1 | ROMK retest inactive
CCSc1nnc2ccc(-c3ccco3)nn12	none
Nc1nc(CSc2nc3ccccc3s2)nc(Nc2ccccc2)n1	none
COc1cc(/C=N/NC(=O)C(=O)/C=C2\NC(C)(C)Cc3ccccc32)ccc1O	ROMK mod 2.2 (no result: WT yeast gro inh) | ROMK retest inactive
CC(=O)c1c(C)[nH]c(C(=O)CN2C(=O)NC(CCc3ccccc3)C2=O)c1C (stereo not drawn)	none (no result: ROMK mod, WT yeast gro inh)
Cc1ccc(-n2cc(CN3CCC(O)(c4ccccn4)CC3)c(-c3ccc(F)cc3)n2)cc1	none
CCSC1(SCC)N=C(N)C2(C#N)C(c3ccc(F)cc3)C12C#N (stereo not drawn)	none (no result: ROMK mod) | ROMK retest inconclusive
CCN(CC)S(=O)(=O)c1ccc(C)c(NC(=O)Cn2cnc3cc([N+](=O)[O-])ccc3c2=O)c1	ROMK mod 2.9 | ROMK retest inconclusive
CCCN1C(=O)/C(=C/c2ccncc2)SC1=S	ROMK mod -2.8 | ROMK retest 0.044
COc1ccccc1NC(=O)C(C)Sc1nnnn1C (stereo not drawn)	none (no result: RBBP9 inh, ROMK mod, Cl transport mod)
O=C(NC(=S)Nc1ccc(S(=O)(=O)N2CCCCC2)cc1)c1cccs1	none
CCCN(CCC)C(=O)CC(c1ccc(F)cc1)c1ccco1 (stereo not drawn)	none
COc1cc(SC)ccc1C(=O)NCCOc1c(C)cc(C)cc1C	none (no result: ROMK mod)
O=C(c1cc([N+](=O)[O-])[nH]n1)N1CCSCC1	none (no result: ROMK mod, WT yeast gro inh)
Cc1ccc2[nH]c(=O)c(C(c3nnnn3CC3CCCO3)N3CCOCC3)cc2c1 (stereo not drawn)	none (no result: ROMK mod)
O=C1/C(=C/c2ccc(N3CCOCC3)o2)SC(=Nc2ccccc2)N1CCc1c[nH]c2ccccc12	none (no result: ROMK mod) | ROMK retest 0.059
